Rows were chosen to be rich in hits. Some 1% of all compounds tested hit in one or more screens of this group.
CaV13 FRET inh: Disruptors of the CACNA1D IQ motif to Ca2+-dependent inactivation inhibitor domain association, primary screening, Förster resonance energy transfer in intact living …. HEK cells, CFP/YFP FRET ICDI-IQ, plate reader, 10 min; percent FRET-ratio fall versus neutral wells. inhibition, % at 12.3 µM. 340,000 tested, 0.098% active. AID 743397;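 active means mean replicate inhibition of at least 30% and at least 1% of replicates passing that level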;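 further: 0% = median of the neutral control wells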
FXN GAA850 act: increases GAA850 frataxin promoter reporter activity | HEK293 lucGAA850 FXN promoter luciferase reporter, 24 h; percent of 10 µM SAHA response | activation, % at 6 µM | 360,000 tested, 0.56% active | AID 540364;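 active means activation above the average of all compounds screened plus 3 SD, cutoff fixed separately per campaign, cut at about 7.5% in these data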;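 further: 0% = DMSO wells and 100% = 10 µM SAHA wells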
INS-1E GSIS act: GLuc luminescence reporter in INS-1E cells, primary screen for activators of glucose-dependent secretion of insulin; INS-1E GLuc reporter insulin secretion, 2-3 h; activation, % at 16.6 µM; 370,000 tested, 0.61% active;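 active means lowest replicate activation of at least 40%, so every replicate reaches that level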;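 further: 0% = median of neutral control wells and 100% = median of IBMX positive control wells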
XiGFP reactiv: reactivates the inactive X chromosome in mouse fibroblasts; 360,000 tested, 0.055% active; XiGFP mouse fibroblasts, % GFP-positive cells imaging, 3 d; cells co-treated with 5-aza-dC sensitizer; scaled so ellipticine positive control = 100%; activation, % at 7.58 µM; AID 743238;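 active means mean normalized replicate activation at least 10% and every replicate at or above 10%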;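 further: 0% = median of on-plate neutral control wells and 100% = ellipticine 6 µM median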
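assay system = SV40-immortalized XiGFP fibroblast cells, line 68-5-11 | buffer or medium = DMEM plus 5-aza-dC sensitizer | doses = single-point pinned compound dosing | times = 3-day compound exposure, then 15 min fixation at room temperature | benchmarks = positive control ellipticine, 6 µM final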
Starred values were filed as active, the others as inactive; ? = inconclusive; / = no result given; + = active, no number.

SMILES	CaV13 FRET inh	FXN GAA850 act	INS-1E GSIS act	XiGFP reactiv
O=C(N[C@@H]1CC[C@@H](CC(=O)N2CCc3ccccc3C2)O[C@@H]1CO)C1CC1	/	/	9	1
N#CC(C(=O)c1ccco1)c1ccccn1 (configuration not stated)	-5	1	43*	/
COc1ccc(C(=O)N2CCN(c3ccccc3OC)CC2)cc1	3	2	-3	0
Cc1cc2nccc(-c3ccccn3)n2n1	2	0	6	0
CCOC(=O)C(CC)(CC)C(=O)/C=C/c1ccc(Br)cc1	-5	2	65*	/
CCn1cc(C(=O)O)c(=O)c2cc(F)c(N3CCN(C(=S)NC(=O)c4cccc(C)c4)CC3)cc21	-2	2	44*	0
Cc1cc(-n2c(=O)c(C#N)cc3c(=O)n4cccc(C)c4nc32)no1	43*	1	/	/
CCOc1ccc(S(=O)(=O)Nc2ccc(C(=O)N(CC)CC(=O)NCc3cccs3)cc2)cc1	55*	-1	-29	0
O=C(c1ccccn1)N1CC[C@H]2[C@H](CO)Nc3ccc(-c4ccc(F)cc4)cc3[C@H]21	/	/	-3	0
COC(=O)CSC1=C(C#N)C(c2ccc(Cl)cc2)C(C(=O)OC)C(=O)N1 (configuration not stated)	0	2	/	/
COc1ccc(CCNC(=O)CCCc2ccccc2)cc1OC	-20	1	55*	0
C[C@@H]1CCCCO[C@@H](CN(C)S(=O)(=O)c2cn(C)cn2)[C@@H](C)CN([C@@H](C)CO)C(=O)c2cc(NS(=O)(=O)c3cccs3)ccc2O1	/	/	3	0
Cc1noc(C)c1NC(=O)Nc1ccc2c(c1)C(=O)N(C)[C@@H]1CC[C@H](CC(=O)N(C)C)O[C@H]1CO2	/	/	-8	0
CCCCc1c(-c2ccccc2OC)ncn1CCc1ccc(OC)cc1	-9	/	1	0
Cc1ccc(CNC(=O)CN2C(=O)NC3(CCCC3)C2=O)cc1	-6	-1	-10	0
COc1ccc2c(c1)C(c1cccs1)=NNC(c1ccncc1)=N2	7	9.4*	7	0
C[C@H](CO)N1C[C@H](C)[C@@H](CN(C)C(=O)Nc2ccc(C(F)(F)F)cc2)Oc2ccc(NC(=O)Cc3cn(C)c4ccccc34)cc2CC1=O	/	/	8	-1
Cn1c(=O)cc(OCCCC(=O)NCc2ccccn2)c2ccccc21	-6	3	1	/
Cc1ccc(S(=O)(=O)/N=C2\CN(C)C(=O)N2C)cc1	-2	-1	45*	0
CCCCc1nc(N)c(C#N)c(-c2ccco2)c1CCC	-8	4	62*	/
CCCOc1ccccc1/C=C1\SC(N)=NC1=O	44*	-1	-28	0
Cc1cccn2c(=O)c(/C=C(\C#N)C(=O)NC3CCS(=O)(=O)C3)c(N3CCC(C(N)=O)CC3)nc12 (configuration not stated)	+	-1	2	0
CC(=O)N1CCN(c2nnc(-c3ccccc3)c3ccccc23)CC1	-19	0	40*	0
COc1ccc(CCN(C)C(=O)COc2ccc(C(=O)c3ccccc3)cc2)cc1OC	-4	1	7	0
Cc1cccc(C2N=C(N)Nc3nc4ccccc4n32)c1 (configuration not stated)	-4	0	56*	0
SMILES	CaV13 FRET inh	FXN GAA850 act	INS-1E GSIS act	XiGFP reactiv
C[C@@H]1CN([C@@H](C)CO)S(=O)(=O)c2ccc(C3=CCCC3)cc2O[C@@H]1CN(C)CC1CCOCC1	/	/	1	-1
CO[C@@H]1CN(C)C(=O)c2ccc(NC(=O)NC(C)C)cc2OC[C@@H](C)N(C(=O)CC2CC2)C[C@H]1C	/	/	6	0
CC(C)n1c(SCC(N)=O)nc2c1c(=O)n(C)c(=O)n2C	-8	1	4	/
COc1ccc(/C=C/c2ccc3cccc(O)c3n2)c(OC)c1OC	-4	8.9*	-4	?
COc1ccc(CC(=O)c2ccc(OC)c(OC)c2)cc1	-3	6	71*	0
CCc1nnc(NC(=O)c2ccc(-c3ccc(Cl)cc3)o2)s1	/	2	56	/
Nn1c(C2CCC2)nc2cc(Cl)ccc2c1=O	-6	2	18	0

Compound activity deposited in PubChem BioAssay by several laboratories.
